Only some compounds are listed: those with a hit (about 3.3% of all), similar ones and a draw of the others.
DENV2 CPE rescue: protects cells from dengue virus 2 cytopathic effect; DENV2-infected cells, cytopathic effect rescue, plate reader; CPE inhibition, % at 9.99 µM; AID 651640; 350,000 tested, 1.7% active; in the data active = CPE inhibition above about 20%, passing the limit was not always enough; inconclusive = no clear call, values can overlap the other calls; tested in BHK-21 cells
XiGFP reactiv: X-chromosome reactivation activator | XiGFP mouse fibroblasts, % GFP-positive cells imaging, 3 d; cells co-treated with 5-aza-dC sensitizer; scaled so ellipticine positive control = 100% | activation, % at 7.58 µM | 360,000 tested, 0.055% active | AID 743238;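 active = mean normalized replicate activation at least 10% and every replicate at or above 10%; inconclusive = only one of the two criteria met; inactive = mean below 10% and not all replicates reach 10%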
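Material: XiGFP fibroblasts, SV40-immortalized; Buffer or medium: DMEM containing 5-aza-dC; Compound dosing: single point; Times: 3 days compound exposure.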
C2C12 statin: suppression of simvastatin myotoxicity; 330,000 tested, 0.78% active; C2C12 myotubes + simvastatin, ATP luminescence, 48 h; scaled: DMSO 0, geranylgeraniol control 100; AID 602340; rescue of ATP level, % at 7.49 µM;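 active = mean ATP rescue above about 67%, or every replicate alone reaching that limit, limit read from the data, passing the limit was not always enough; inconclusive = no clear call, values can overlap the other calls; inactive = mean under the limit and some replicate under it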;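 note: myotubes were challenged with 10 µM simvastatin during compound exposure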
FGF22 binding: shifts melting point of recombinant human FGF22 | Q9HCT0 | recombinant FGF22 thermal shift, SYPRO orange fluorescence; percent of sucrose octasulfate shift, DMSO zero | activity (Tm shift, normalised), % at 9.99 µM | 340,000 tested, 1.5% active;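 active = mean Tm shift, scaled 0 neutral to 100 positive control, at about 1.3% or above, every replicate too, limit read from the data; inconclusive = no clear call, values can overlap the other calls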
Target sequence (Q9HCT0 whole entry, looked up): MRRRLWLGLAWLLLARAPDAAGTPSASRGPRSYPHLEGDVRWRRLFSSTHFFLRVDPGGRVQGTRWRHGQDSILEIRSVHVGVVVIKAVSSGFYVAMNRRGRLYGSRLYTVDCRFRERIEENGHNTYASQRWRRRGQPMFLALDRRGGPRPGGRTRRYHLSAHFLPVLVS
PglD DTNB: PglD (C. jejuni) enzyme inhibition | 360,000 tested, 0.098% active | purified PglD enzyme, DTNB colorimetric CoA detection | inhibition, % at 12.5 µM; in the data active = inhibition above about 16%, passing the limit was not always enough; inconclusive = no clear call, values can overlap the other calls
E-selectin induc: induces E-selectin expression in human endothelial cells | HUVEC E-selectin immunofluorescence imaging; normalized: neutral wells 0, TNF-alpha wells 100 | 260,000 tested, 0.37% active | P16581 | AID 686992 | activation, % at 7.58 µM;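 active = mean E-selectin-positive cell signal at least 10% of the positive control, reached in at least 60% of replicates, without over 20% cell loss; inconclusive = no rule given, readout overlaps actives, possibly toxicity-flagged; inactive = the rest, including those meeting only one limit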
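Material: HUVEC primary endothelial cells; Amount: 3,000 cells per well; Dosing: single concentration; Medium: EGM-2 growth medium on 0.1% gelatin-coated wells; Read-out basis: percent E-selectin-positive cells; Signal: immunofluorescence imaging; Control set: TNF-alpha, DMSO.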
A number is an active result; . = inactive; ? = inconclusive; / = no result given.

SMILES | DENV2 CPE rescue | XiGFP reactiv | C2C12 statin | FGF22 binding | PglD DTNB | E-selectin induc
C[C@@H]1CN([C@@H](C)CO)C(=O)c2cccc(NS(=O)(=O)c3cccs3)c2O[C@H]1CN(C)C(=O)Nc1ccc(C(F)(F)F)cc1 | . | . | . | . | . | .
C[C@@H]1CN([C@H](C)CO)C(=O)c2cc(-c3ccccc3F)cnc2O[C@@H]1CN(C)C(=O)c1ccccn1 | . | . | . | . | . | .
S=c1nc(-c2ccco2)[nH][nH]1 | / | / | 96 | / | . | /
CC1(C)Cc2c(C#N)c(N)n(-c3ccccc3)c(=O)c2CO1 | / | / | 81.5 | / | . | /
BrC(/C=N/N1CCN(Cc2ccccc2)CC1)=C/c1ccccc1 | . | . | / | . | . | .
CC1CN/C(=C\C(=O)c2ccccc2)C(=O)N1 (configuration not stated) | / | / | 117 | / | . | /
CC(=O)N1[C@H](C(=O)N(C)C)[C@@H](CO)[C@@H]2Cn3c(ccc(-c4ccccc4F)c3=O)[C@@H]21 | 34 | . | . | . | . | .
Cn1c(=O)c([N+](=O)[O-])c(NCCCn2ccnc2)c2ccccc21 | . | . | . | . | / | 74
COc1ccc(C(=O)N2CCCCC2c2cc(C(=O)NCc3cccnc3)no2)cc1 (configuration not stated) | 32.8 | . | . | . | . | .
COc1ccccc1CN1[C@@H](CO)[C@@H](c2ccccc2)C12CN(C(=O)c1ccccn1)C2 | . | . | / | . | / | .
CCCNC(=O)N1[C@H](CNC(=O)c2cccc(F)c2)[C@@H](c2ccccc2)[C@@H]1CO | 43 | . | . | / | . | .
O=C(Nc1ccccc1)c1cccc(N2C(=O)CCC2=O)c1 | / | / | 97 | / | . | /
Cc1cccc(NC(=O)Nc2ccc3c(c2)C(=O)N(C)[C@@H]2CC[C@H](CC(=O)O)O[C@@H]2CO3)c1 | . | . | . | . | . | .
CC(=O)N1CC2(C1)[C@H](c1ccccc1)[C@@H](CO)N2Cc1ccccc1 | 24.2 | . | / | . | / | .
COCC#Cc1cnc2c(c1)C(=O)N([C@@H](C)CO)C[C@@H](C)[C@H](CN(C)S(C)(=O)=O)O2 | . | . | . | . | . | .
Cc1ccc(S(=O)(=O)NCCN=C(CN2CCCC2)NS(=O)(=O)c2ccc(C)cc2)cc1 | / | / | 112 | / | . | /
Cc1ccccc1S(=O)(=O)N1[C@@H](c2ccc(F)cc2)C(C(=O)O)=CC[C@H]1c1ccc(Cl)cc1 | . | . | . | 2.2 | . | /
COc1ccc(NC(=O)N(C)C[C@H]2Oc3c(NS(=O)(=O)c4ccc(Cl)cc4)cccc3C(=O)N([C@H](C)CO)C[C@@H]2C)cc1 | . | . | . | / | . | .
O=S1(=O)Cc2cc3ccccc3cc2C1 | . | . | / | 43.0 | / | /
O=C(O)CCC(=O)Nc1nnc(C(F)(F)F)s1 | / | / | 115 | / | . | /
CC(C)CN(C(=O)CN1CCN(c2ccccc2O)CC1)c1c(N)n(CC(C)C)c(=O)[nH]c1=O | . | . | / | . | / | .
CN(C)C(=O)C[C@@H]1CC[C@@H]2[C@H](COc3ccc(NC(=O)C4CCCCC4)cc3C(=O)N2C)O1 | 28 | . | . | . | . | .
O=C(OCC(=O)c1c[nH]c2ccccc12)c1cc(Br)ccc1O | . | . | / | 43.3 | / | .
CC(C)NC(=O)Nc1ccc2c(c1)C(=O)N([C@H](C)CO)C[C@@H](C)[C@@H](CN(C)C(=O)Nc1ccc(F)cc1)O2 | / | . | . | / | / | .
Cc1nnc(SCC(=O)N2CCN(C(=O)c3ccco3)CC2)n1-c1ccccc1 | . | . | / | 43 | / | .
SMILES | DENV2 CPE rescue | XiGFP reactiv | C2C12 statin | FGF22 binding | PglD DTNB | E-selectin induc
O=C(NNC(=O)c1ccc2ccccc2c1)c1cccc(F)c1 | . | . | . | . | . | .
COc1ccccc1-c1ccc2c(c1)[C@H]1[C@H](CCN1S(=O)(=O)c1ccccc1F)[C@@H](CO)N2 | . | . | . | . | . | .
CCN(CC)c1ccc(NC(=O)c2cc3ccccc3o2)c(C)c1 | / | / | 159 | / | . | /
CCC(=O)Nc1ccc2c(c1)OC[C@@H](C)N(C(=O)Cc1cccnc1)C[C@@H](C)[C@H](OC)CN(C)C2=O | 27 | . | . | . | . | .
CCCN1CCC(NC(=O)CC2C(=O)NCCN2Cc2cccc(OC)c2)CC1 (configuration not stated) | 85.3 | . | / | . | . | .
O=C(NC1CCCC1)N[C@H]1C=C[C@H](CC(=O)N2CCOCC2)O[C@H]1CO | 57 | . | . | . | . | .
Nc1nc(CN2CCN(c3ccccc3F)CC2)nc(Nc2ccc3c(c2)OCCO3)n1 | / | / | . | / | . | /
C#CCNc1cc(-c2ccccc2)nc2ncnn12 | ? | . | / | 43.8 | / | /
Cc1ccc(S(=O)(=O)N[C@H]2CC[C@@H](CC(=O)N3CCN(c4ccccc4)CC3)O[C@@H]2CO)cc1 | . | . | . | . | . | .
CC(=O)Nc1ccc(SC(Sc2ccc(NC(C)=O)cc2)c2ccccc2)cc1 | . | . | . | 1.4 | . | .
O=C(c1cccc(F)c1)N1CC2(C1)[C@@H](c1ccccc1)[C@H](CO)N2C(=O)C1CCC1 | . | . | / | / | / | .
O=C(C[C@@H]1C[C@H]2c3cc(NC(=O)C4CCOCC4)ccc3O[C@H]2[C@H](CO)O1)NCc1ccc(Cl)cc1 | . | . | . | . | . | .
Cc1oc2cc3oc(=O)c(CCC(=O)NCCCn4ccnc4)c(C)c3cc2c1C | 20.9 | / | . | . | . | /
O=C(Cc1ccccc1)N1CC2(C1)[C@H](c1ccccc1)[C@H](CO)N2S(=O)(=O)Cc1ccccc1 | . | . | / | . | / | .
O=C(CCl)Nc1ccc(S(=O)(=O)NC2=NCCCCC2)cc1 | 60 | . | . | . | . | .
C[C@@H]1CN([C@H](C)CO)S(=O)(=O)c2ccc(C#Cc3ccncc3)cc2O[C@H]1CN(C)C(=O)C1CCOCC1 | . | . | . | . | . | .
COc1ccccc1-c1ccc([C@@H]2[C@@H](C#N)N(C(=O)c3cccnc3)[C@@H]2CO)cc1 | . | . | . | . | . | .
CCc1ccc([C@@H]2CC=C(C(=O)O)[C@H](c3ccc(C(C)(C)C)cc3)N2S(=O)(=O)c2ccc(C)cc2)cc1 | 48 | . | . | . | . | .

Screens from PubChem BioAssay.
